Test results reported in ChEMBL document CHEMBL1124260, “Synthesis and antitumor activity of quaternary ellipticine glycosides, a series of novel and highly active antitumor agents” (1988).

Key:
Mus musculus [1] = test: Effect on ip implanted syngeneic B16 melanoma by ip administration for 9 days at 2.5 mg/kg was measured as increase in mean life span; conditions: 216 h
Mus musculus [2] = test: Antitumor activity against ip implanted P388 leukemia in mouse after ip administration of 2.5 mg/kg for 5 days expressed as increase in mean life span; format: functional; conditions: 120 h, route intraperitoneal
Procedure, shortened: (§1)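 Saline-dissolved drug was given ip daily for 5 consecutive days, beginning 24 h post-transplant. ILS % was calculated from treated vs control mean survival time over an 80-day observation period.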

Mus musculus [3] = test: Antitumor activity against ip implanted L1210 leukemia in mouse after iv administration of 2.5 mg/kg for 5 days expressed as increase in mean life span; conditions: 120 h
Mus musculus [4] = test: Antitumor activity against ip implanted L1210 leukemia in mouse after ip administration of 2.5 mg/kg for 5 days expressed as increase in mean life span; format: functional; conditions: 120 h, route intraperitoneal
Procedure, shortened: (§2)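 Drug was dissolved in 0.9% NaCl, diluted just before use and given ip once daily for 5 consecutive days, starting 24 h after transplant. ILS % = mean survival time of treated vs control mice, observed for 80 days.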

Mus musculus [5] = test: Inhibition of sc implanted syngeneic colon 38 carcinoma by ip administration at 2.5 mg/kg on 1, 3, 5, 7, 9 days measured as inhibition ratio; format: functional; conditions: route subcutaneous
Procedure, shortened: (§3)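 Tumor homogenate (70 mg) implanted into the axillary region of female BDF1 mice. Drug dissolved in 0.9% NaCl and diluted with saline just before use, then given ip on days 1, 3, 5, 7 and 9. Tumor length and width were measured by caliper on day 20 after inoculation and converted to estimated weight. Result reported as treated vs control tumor weight, T/C %.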

Mus musculus [6] = test: Number of survivors out of 6 ip implanted P388 leukemia in mouse after ip administration of 2.5 mg/kg after 80 days; format: functional; conditions: route intraperitoneal
Procedure, shortened: (§4)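 P388 leukemia, 10^6 ascitic cells implanted ip in female BDF1 mice. Drug in saline given ip for 5 consecutive days from 24 h after transplant. Groups of six per dose level. Survivors/total recorded at the 80-day end of observation; ILS % from treated/control mean survival time.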

Mus musculus [7] = test: Antitumor activity against ip implanted P388 leukemia in mouse after iv administration of 2.5 mg/kg for 5 days expressed as increase in mean life span; conditions: 120 h
Mus musculus [8] = test: Effect on ip implanted syngeneic B16 melanoma by ip administration for 9 days at 5 mg/kg was measured as increase in mean life span; conditions: 216 h
Mus musculus [9] = test: Number of survivors out of 6 ip implanted P388 leukemia in mouse after ip administration of 40 mg/kg after 80 days; format: functional; conditions: route intraperitoneal
Procedure, shortened: as §4

Mus musculus [10] = test: Number of survivors out of 6 ip implanted P388 leukemia in mouse after ip administration of 20 mg/kg after 80 days; format: functional; conditions: route intraperitoneal
Procedure, shortened: as §4

Mus musculus [11] = test: Inhibition of sc implanted syngeneic colon 38 carcinoma by ip administration at 20 mg/kg on 1, 3, 5, 7, 9 days measured as inhibition ratio; format: functional; conditions: route subcutaneous
Procedure, shortened: as §3

Mus musculus [12] = test: Antitumor activity against ip implanted P388 leukemia in mouse after ip administration of 20 mg/kg for 5 days expressed as increase in mean life span; format: functional; conditions: 120 h, route intraperitoneal
Procedure, shortened: as §1

Mus musculus [13] = test: Effect on ip implanted syngeneic B16 melanoma by ip administration of 20 mg/kg for 9 days measured as increase in mean life span; conditions: 216 h
Mus musculus [14] = test: Inhibition of sc implanted syngeneic colon 38 carcinoma by ip administration at 40 mg/kg on 1, 3, 5, 7, 9 days measured as inhibition ratio; format: functional; conditions: route subcutaneous
Procedure, shortened: as §3

Mus musculus [15] = test: Antitumor activity against ip implanted L1210 leukemia in mouse after ip administration of 40 mg/kg for 5 days expressed as increase in mean life span; format: functional; conditions: 120 h, route intraperitoneal
Procedure, shortened: as §2

Mus musculus [16] = test: Number of survivors out of 6 ip implanted L1210 leukemia in mouse after ip administration of 20 mg/kg after 80 days; format: functional; conditions: route intraperitoneal
Procedure, shortened: (§5)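 Female BDF1 mice implanted ip with ascitic fluid holding 10^5 L1210 cells. Saline-dissolved drug given ip daily on days 1-5, starting 24 h after implant. Six mice per dose group, followed 80 days. Survivors/total counted at day 80; ILS % from mean survival time vs controls.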

Mus musculus [17] = test: Number of survivors out of 6 ip implanted L1210 leukemia in mouse after ip administration of 10 mg/kg after 80 days; format: functional; conditions: route intraperitoneal
Procedure, shortened: as §5

Mus musculus [18] = test: Antitumor activity against ip implanted P388 leukemia in mouse after ip administration of 1.25 mg/kg for 5 days expressed as increase in mean life span; format: functional; conditions: 120 h, route intraperitoneal
Procedure, shortened: as §1

Mus musculus [19] = test: Antitumor activity against ip implanted L1210 leukemia in mouse after ip administration of 30 mg/kg for 5 days expressed as increase in mean life span; format: functional; conditions: Mus musculus, L1210, ip, 120 h, route intraperitoneal
Procedure, shortened: as §2

Mus musculus [20] = test: Inhibition of sc implanted syngeneic colon 38 carcinoma by ip administration at 30 mg/kg on 1, 3, 5, 7, 9 days measured as inhibition ratio; format: functional; conditions: route intraperitoneal
Procedure, shortened: as §3

Mus musculus [21] = test: Number of survivors out of 6 ip implanted P388 leukemia in mouse after ip administration of 5 mg/kg after 80 days; format: functional; conditions: route intraperitoneal
Procedure, shortened: as §4

Mus musculus [22] = test: Effect on ip implanted syngeneic B16 melanoma by ip administration for 9 days at 10 mg/kg was measured as increase in mean life span; conditions: 216 h
Mus musculus [23] = test: Antitumor activity against ip implanted L1210 leukemia in mouse after ip administration of 5 mg/kg for 5 days expressed as increase in mean life span; format: functional; conditions: Mus musculus, L1210, ip, 120 h, route intraperitoneal
Procedure, shortened: as §2

Mus musculus [24] = test: Number of survivors out of 6 ip implanted L1210 leukemia in mouse after ip administration of 40 mg/kg after 80 days; format: functional; conditions: route intraperitoneal
Procedure, shortened: as §5

Mus musculus [25] = test: Antitumor activity against ip implanted P388 leukemia in mouse after ip administration of 5 mg/kg for 5 days expressed as increase in mean life span; format: functional; conditions: 120 h, route intraperitoneal
Procedure, shortened: as §1

Mus musculus [26] = test: Antitumor activity against ip implanted L1210 leukemia in mouse after ip administration of 10 mg/kg for 5 days expressed as increase in mean life span; format: functional; conditions: route intraperitoneal
Procedure, shortened: as §2

Mus musculus [27] = test: Antitumor activity against ip implanted P388 leukemia in mouse after ip administration of 40 mg/kg for 5 days expressed as increase in mean life span; format: functional; conditions: 120 h, route intraperitoneal
Procedure, shortened: as §1

Mus musculus [28] = test: Number of survivors out of 6 ip implanted L1210 leukemia mouse, tested after 80 days at 30 mg/kg; format: functional; conditions: route intraperitoneal
Procedure, shortened: as §5

Mus musculus [29] = test: Antitumor activity against ip implanted P388 leukemia in mouse after ip administration of 10 mg/kg for 5 days expressed as increase in mean life span; format: functional; conditions: 120 h, route intraperitoneal
Procedure, shortened: as §1

Mus musculus [30] = test: Number of survivors out of 6 ip implanted P388 leukemia in mouse after ip administration of 10 mg/kg after 80 days; format: functional; conditions: route intraperitoneal
Procedure, shortened: as §4

Mus musculus [31] = test: Antitumor activity against ip implanted L1210 leukemia in mouse after ip administration of 20 mg/kg for 5 days expressed as increase in mean life span; format: functional; conditions: 120 h, route intraperitoneal
Procedure, shortened: as §2

Mus musculus [32] = test: Antitumor activity against ip implanted L1210 leukemia in mouse after ip administration of 1.25 mg/kg for 5 days expressed as increase in mean life span; format: functional; conditions: 120 h, route intraperitoneal
Procedure, shortened: as §2

Mus musculus [33] = test: Antitumor activity against ip implanted L1210 leukemia in mouse after iv administration of 32 mg/kg for 5 days expressed as increase in mean life span; conditions: 120 h
Mus musculus [34] = test: Antitumor activity against ip implanted L1210 leukemia in mouse after iv administration of 8 mg/kg for 5 days expressed as increase in mean life span; conditions: 120 h
Mus musculus [35] = test: Antitumor activity against ip implanted L1210 leukemia in mouse after iv administration of 16 mg/kg for 5 days expressed as increase in mean life span; conditions: 120 h
Mus musculus [36] = test: Antitumor activity against ip implanted P388 leukemia in mouse after iv administration of 32 mg/kg for 5 days expressed as increase in mean life span; conditions: 120 h
Mus musculus [37] = test: Antitumor activity against ip implanted L1210 leukemia in mouse after ip administration of 120 mg/kg for 5 days expressed as increase in mean life span; format: functional; conditions: 120 h, route intraperitoneal
Procedure, shortened: as §2

Mus musculus [38] = test: Antitumor activity against ip implanted syngeneic P388 leukemia in mouse after ip administration of 60 mg/kg for 5 days expressed as increase in mean life span; format: functional; conditions: 120 h, route intraperitoneal
Procedure, shortened: as §1

Mus musculus [39] = test: Antitumor activity against ip implanted P388 leukemia in mouse after ip administration of 30 mg/kg for 5 days expressed as increase in mean life span; format: functional; conditions: 120 h, route intraperitoneal
Procedure, shortened: as §1

Mus musculus [40] = test: Antitumor activity against ip implanted syngeneic L1210 leukemia in mouse after ip administration of 60 mg/kg for 5 days expressed as increase in mean life span; format: functional; conditions: 120 h, route intraperitoneal
Procedure, shortened: as §2

Row | Compound | ILS at 5 mg/kg (Mus musculus [8]) | Cures (Mus musculus [9]) | Cures (Mus musculus [10]) | T/C (Mus musculus [11]) | ILS at 20 mg/kg (Mus musculus [12]) | ILS at 20 mg/kg (Mus musculus [13]) | T/C (Mus musculus [14]) | ILS at 40 mg/kg (Mus musculus [15]) | Cures (Mus musculus [16]) | Cures (Mus musculus [17]) | ILS at 1.25 mg/kg (Mus musculus [18]) | ILS at 30 mg/kg (Mus musculus [19]) | T/C (Mus musculus [20]) | ILS at 10 mg/kg (Mus musculus [22]) | ILS at 5 mg/kg (Mus musculus [23]) | Cures (Mus musculus [24]) | ILS at 5 mg/kg (Mus musculus [25]) | ILS at 40 mg/kg (Mus musculus [27]) | Cures (Mus musculus [28]) | ILS at 10 mg/kg (Mus musculus [29]) | further results
1 | COc1cccc2c1C(=O)c1c(O)c3c(c(O)c1C2=O)C[C@@](O)(C(=O)CO)C[C@@H]3O[C@H]1C[C@H](N)[C@H](O)[C@H](C)O1 [DOXORUBICIN] |  |  |  |  |  |  |  |  |  |  |  |  |  |  |  |  |  |  |  |  | ILS at 2.5 mg/kg (Mus musculus [1]): > 257%; ILS at 2.5 mg/kg (Mus musculus [2]): > 675%; ILS at 2.5 mg/kg (Mus musculus [3]): 30%; ILS at 2.5 mg/kg (Mus musculus [4]): 90%; T/C (Mus musculus [5]): 31%; Cures (Mus musculus [6]): 5; ILS at 2.5 mg/kg (Mus musculus [7]): 65%
2 | Cc1c2cc[n+]([C@@H]3OC[C@@H](O)[C@H](O)[C@@H]3O)cc2c(C)c2c1[nH]c1ccc(O)cc12.[Cl-] | 41% | 4 | 4 | 37% | > 585% | 87% | 5% | > 668% | 1 | 1 | 87% | > 786% | 18% | 61% | 68% | 4 | > 212% | > 526% | 5 | > 369% | Cures (Mus musculus [21]): 1; ILS at 10 mg/kg (Mus musculus [26]; Mus musculus, L1210, ip, 120 h): > 238%; Cures (Mus musculus [30]): 2; ILS at 20 mg/kg (Mus musculus [31]): > 249%; ILS at 1.25 mg/kg (Mus musculus [32]): 46%
3 | Cc1c2cc[n+]([C@@H]3O[C@H](CO)[C@H](O)[C@@H]3O)cc2c(C)c2c1[nH]c1ccc(O)cc12.[Cl-] (stereo in doubt; 43a) | 39% | 2 | 4 | 61% | > 510% | 77% | 8% | > 281% | 3 | 2 | 68% | > 967% | 19% | 44% | 102% | 1 | 158% | > 220% | 6 | > 332% | ILS at 32 mg/kg (Mus musculus [33]): 134%; ILS at 8 mg/kg (Mus musculus [34]): 49%; ILS at 16 mg/kg (Mus musculus [35]): 81%; ILS (Mus musculus [26]; 10 mg/kg): >377%; ILS at 32 mg/kg (Mus musculus [36]): 176%; Cures (Mus musculus [30]): 2; ILS at 20 mg/kg (Mus musculus [31]): > 503%; ILS at 1.25 mg/kg (Mus musculus [32]): 46%
4 | Cc1c2ccncc2c(C)c2c1[nH]c1ccccc12 [ELLIPTECINE] |  |  |  |  |  |  |  |  |  |  |  |  |  |  |  |  |  |  |  |  | ILS at 120 mg/kg (Mus musculus [37]): 128%; ILS at 60 mg/kg (Mus musculus [38]): 139%
5 | Cc1c2ccncc2c(C)c2c1[nH]c1ccc(O)cc12 |  |  |  |  |  |  |  |  |  |  |  |  |  |  |  |  |  |  |  |  | ILS at 30 mg/kg (Mus musculus [39]): 91%; ILS at 60 mg/kg (Mus musculus [40]): 79%
